The values below come from the EternaBench riboswitch data.

The test system of this series is MS2 coat protein. The series is described as follows: apparent Kd, MS2 coat protein; higher = weaker binding; RNA-MaP array; FMN 200 µM where present. The method in brief: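 The apparent Kd is reported as the median of filtered per-cluster binding-curve fits. To get these curves, designs transcribed by stalled E. coli RNA polymerase on Illumina sequencing-chip clusters were titrated with SNAP-549-labelled MS2 coat protein from 0.7 or 1.5 nM, doubling to 3 µM. Titrations were run without and then with constant ligand in 100 mM Tris-HCl pH 7.5, 80 mM KCl, 4 mM MgCl2, BSA, DTT, yeast tRNA and Tween-20, and green signal was normalised to red-channel RNA signal and control-cluster median Fmax.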

Setting [1] is: designed as: OFF switch for flavin mononucleotide, no ligand.
Setting [2] is: ligand present: flavin mononucleotide, designed as: OFF switch for flavin mononucleotide.
The mark [3] stands for this setting: designed as: ON switch for flavin mononucleotide, no ligand.
The mark [4] stands for this setting: ligand present: flavin mononucleotide, designed as: ON switch for flavin mononucleotide.

Regarding “GAAGAUGGUGAGGAUAUCAUUAACCACAUCGGAUGAGAAGGUACCACAUGAGGAUCACCCAUGUACAUAUUACU”, the apparent Kd (as a rule, the concentration giving half-maximal binding under the conditions of the assay) under setting [1] turned out to be 22.4 nM and the “apparent Kd” value under setting [2] is 22.9 nM.
The corresponding values for “CUCCGGCGUGUAGGAUAUGGAUCCGAUUAGGAUCCAGAAGGACAUGAGGAUCACCCAUGUACAUGUAAACAGUCAUCACCGGAG” are 6.24 nM and 6.99 nM.
The corresponding values for “UAUAUAUAGUAAGGAUAUGUAAUUAUUUUAGAAACAGAAGGUACUGACAUGAGGAUCACCCAUGUUUUAGUGUGGGCAUGUAGA” are 90.4 nM and 147 nM.
The matching figures for “AUUAUGUUAGGAUAUGCUUAUGGUGGAUAGUCGGAUAUGAUGCAGAAGGGACAUGAGGAUCACCCAUGUACUGA”: 22.4 nM and 22.1 nM.
As to “AAAAAGCGAGGAUAUGCGGGCGGGUGCGGCCAGCCGAUGUGACAUGAGGAUCACCCAUGUAGAAGGCGCAAAAA”, the “apparent Kd” value was 12.3 nM under setting [1] and 15.1 nM under setting [2].
The corresponding values for “GCAUGCGAUAAUAUGUCUGAGGGCAGAAGGCACAUGAGGAUCACCCAUGUAACGAUCUCUUCAAGUGAGGAUAUGUGCUCAUUG” are 34 nM and 85.2 nM.
Regarding “GCCAGCUCGUGAGGAUAUACAACACUGCUUCGGCAGUGUAUUAAGAUCACAUGAGGAUCACCCAUGUAGAAGGCACGAGCUGAU”, the “apparent Kd” value stood at 13.8 nM under setting [1] and 261 nM under setting [2].
In the case of “UGGUACUAGGGAGGAUAUGGGAAGAUACAUGAGGAUCACCCAUGUUUAAGAAUGUCGAGAGGCAACUAGAAGGCCCUAGUACCU”, the “apparent Kd” value runs as follows: under setting [3], 504 nM; under setting [4], 19.4 nM.
For the sequence “UAUGUUGUUGUGAGGAUAUACUUAGUUUGACCGUAGUAGAAGGCACAUGAGGAUCACCCAUGUAGAUUUUUGGU”, the “apparent Kd” value runs as follows: under setting [1], 9.54 nM; under setting [2], 15.8 nM.
The matching figures for “CAGGUAGACUGAGGAUAUACAAGACUUAGUCUAUCUAGGUCAAAAUCCACAUGAGGAUCACCCAUGUAGAAGGCAGUCUGCCUG”: 17.6 nM and 46.8 nM.
“AAUUAUUGAUGAGGAUAUUGUGGUGAAACACGACAAGAAGGCAUUAUUCACAUGAGGAUCACCCAUGUGAGCCUGGUGCAUAUA”: the “apparent Kd” value reads like this: under setting [1], 15.5 nM; under setting [2], 13.8 nM.
As to “CUUUUGUGAGGAUAUCAGUAGUAAAUAUAUAAAAUUACUACUGAGAAGGCACAUGAGGAUCACCCAUGUUCCUC”, the “apparent Kd” value by setting is: under setting [1], 38.1 nM; under setting [2], 274 nM.
Take “CAUUCGUGUCUAGGAUAUGAGUGACAAGCACGAGAUUUUCUCGCCGCUAGCUCAGAAGGAGACAUGAGGAUCACCCAUGUAAGG”: the “apparent Kd” value by setting is: under setting [1], 96.4 nM; under setting [2], 17.4 nM.
On to “GUAACAUGAGGAUCACCCAUGUAUAGAACACUCAAUAGAUUUGAGGAUAUAGUGGAAUUUACACACUAGAAGGCAGUGGGUGCA”, for which the “apparent Kd” value under setting [3] amounted to 181 nM and the “apparent Kd” value under setting [4] is 253 nM.
The corresponding values for “GACGCGCUCACAGGAUAUAGAUCCUCAGUGGCUCUAGAAGGGUGAACGUGCCCGAACGGGACAUGAGGAUCACCCAUGUAAUAA” are 34.9 nM and 13.2 nM.
As for “AUCAUGUGAGGAUAUAAAAUGAAUAUAAAUUAUUAUCUUGAUUAGAAGGCACAUGAGGAUCACCCAUGUCUGAA”, the “apparent Kd” value runs as follows: under setting [1], 32.5 nM; under setting [2], 39.2 nM.
“AUAGACAUACAGCCACAUGAGGAUCACCCAUGUACGCUGACGAGAAGGGUCAGCUAGCAGAGGUGACAGGAUAUCGGACAUGAA”: the “apparent Kd” value is, setting by setting: under setting [3], 149 nM; under setting [4], 89 nM.
As for “AGGGUGGGAGGAUAUCCAAUAUAUGACAUGAGGAUCACCCAUGUUUCCACUCGUACCUCCGGAGAAGGCCCUUCCA”, the “apparent Kd” value is, setting by setting: under setting [1], 19.9 nM; under setting [2], 19.7 nM.
“AAUUGGAUCCAGAAGGCAUGGACGACCCGUCACAUUAACAUGAGGAUCACCCAUGUAUAAAGACAUGAGGAUAUGGAUCCUAAA”: the “apparent Kd” value under setting [3] is 25.7 nM and the “apparent Kd” value under setting [4] is 7.99 nM.
For the sequence “CACGAUGAUGUAGGAUAUAUGCUGGAAUACAGCAUAGAAGGACAUGAGGAUCACCCAUGUAAAGUGUCUCCAAAUAACAUCGUG”, the “apparent Kd” value is 30.3 nM under setting [1] and 77.5 nM under setting [2].
On to “CGCUACGUUUCGUAGCAGUGUCAUCGAGAAGGCCCUGACAUGAGGAUCACCCAUGUUAAAACACAGGAGGAUAUCGAUGAUACA”, for which the “apparent Kd” value runs as follows: under setting [3], 4.39 nM; under setting [4], 4.56 nM.
The matching figures for “UGUUGUAUUACAGGAUAUCUAUUGUUUUUAAUUAGAGAAGGGUAUUCACAUGAGGAUCACCCAUGUAUAUACGAGGAAGUUGUG”: 50.5 nM and 53.4 nM.
In the case of “UGGCGGAGCAGAGGAUAUUACAUGAGGAUCACCCAUGUAUGAACCAAUAGCUGGAAACAGCAAUGUAAGAAGGCUGCUCCGACA”, the “apparent Kd” value came out at 12.1 nM under setting [1] and 176 nM under setting [2].
On to “GCUGUCGCGUGAGGAUAUGGUCUGCAGUGCUGACCAGAAGGCAUGUCGAUAGACAUGAGGAUCACCCAUGUGGUUAGGGCGGCU”, for which the “apparent Kd” value was 804 nM under setting [3] and 351 nM under setting [4].
The matching figures for “AGGUAACAUGAGGAUCACCCAUGUAAGGUGAACGUAGGAUAUCGAGGAGGUAGGGUAGGCCGAGAAGGACGAGGAG”: 293 nM and 179 nM.
For the sequence “UACGUAUGAGGAUAUACAAACAGAAAAAUCAGACGUAACUGACAUGAGGAUCACCCAUGUAGAAGGCAUAUACA”, the “apparent Kd” value under setting [1] was determined as 27.7 nM and the “apparent Kd” value under setting [2] was found to be 18.6 nM.
The corresponding values for “AGUCGGAGCAGAGGAUAUACAUGAGGAUCACCCAUGUAAUAAAGUGAAGCCUGGUAACAGGCAAUGUAGAAGGCUGCUCCGACA” are 11.3 nM and 77.7 nM.
In the case of “GCGAUUGCGUAGAAGGUACAAUAUAUUUCAUUGUAAGGAUAUACUUACAUGAGGAUCACCCAUGUUAAUGGAAUUUGCAAUCGC”, the “apparent Kd” value is, setting by setting: under setting [3], 74.1 nM; under setting [4], 28.9 nM.
For the sequence “AAACUGCAUGUGAGGAUAUGCACCGGCUAAACCGGGCAGAAGGCACAUGAGGAUCACCCAUGUCAUCCUAUUGC”, the “apparent Kd” value turned out to be 9.41 nM under setting [1] and 18.4 nM under setting [2].
As to “CAAAAGGAAGGAUAUACAUGUUAAUUAUCCGAAGAUGUCGUACAUGAGGAUCACCCAUGUAGAAGGUCCAAAAC”, the “apparent Kd” value is, setting by setting: under setting [1], 30.3 nM; under setting [2], 78.7 nM.
Consider “GGCUAGCCUCAAGGAUAUACGCUCUCAACAAAGAACCGACUACAUGAGGAUCACCCAUGUACCAUGUAGAAGGUGAGGUUAGCC”, for which the “apparent Kd” value came to 906 nM under setting [3] and 58.1 nM under setting [4].
With “ACAAAUCGAGGAUAUACAUGAGGAUCACCCAUGUGGAGCCCACUGCGCGGUUCUCAGCGUAGAAGGCGAAAACA”, the “apparent Kd” value by setting is: under setting [1], 30.4 nM; under setting [2], 99.9 nM.
In the case of “UCGGCGCGAGGAUAUGCGGCUUGUGCUUCGGGCCCUCGCGUACAUGAGGAUCACCCAUGUAGAAGGCGCGCCGC”, the “apparent Kd” value under setting [1] stood at 120 nM and the “apparent Kd” value under setting [2] worked out at 91.7 nM.
In the case of “GCUGUAUAUGAGAAGGCGAUCAUGAAACAUGAUCGAGGAUAUCAUGUUUACAUGAGGAUCACCCAUGUAUGGGUAUAAUGCAGC”, the “apparent Kd” value under setting [3] was 417 nM and the “apparent Kd” value under setting [4] was 24.1 nM.
Turning to “UGGUACUAGGGAGGAUAUGGGAAGAUACAUGAGGAUCACCCAUGUUUAAGAAUGCCGAGAGGCAACUAGAAGGCCCUAGAACCU”, the “apparent Kd” value under setting [3] turned out to be 406 nM and the “apparent Kd” value under setting [4] worked out at 19.7 nM.
Regarding “GGACGUUACAUCUACAUGAGGAUCACCCAUGUCUCUUGAGAUGAGGAUAUGUAUACGAAUCGUUUAUAGAAGGCAUGUACGUCC”, the “apparent Kd” value under setting [3] was 39.8 nM and the “apparent Kd” value under setting [4] was determined as 46.4 nM.
In the case of “UUGUUGUCAGGAUAUCGUUAAUUUAAUUGUUUGUAUUAGUUCGAGAAGGGACAUGAGGAUCACCCAUGUUUUUU”, the “apparent Kd” value amounted to 25.6 nM under setting [1] and 51.5 nM under setting [2].
Regarding “AUGGACGUCGUAGGAUAUGUAGGAUAUUCCUACAUGAGGAUCACCCAUGUUGACAUGGAAGAAGGACAGAAGGACGAUGUCCAU”, the “apparent Kd” value by setting is: under setting [3], 199 nM; under setting [4], 4.47 nM.
On to “ACUAAACGAGGAUAUACUAACAAACCUCAAACAUACAUCAAACAUGAGGAUCACCCAUGUAGAAGGCGUAAACU”, for which the “apparent Kd” value under setting [1] amounted to 37.6 nM and the “apparent Kd” value under setting [2] was found to be 17.6 nM.
The matching figures for “ACGGCUAACCCAGUUUAGAUCUCAAGAAGGGUACACUGGGCAAGGUACAUGAGGAUCACCCAUGUACAGGAUAUUGAGAUGAGA”: 12.1 nM and 34.1 nM.
Turning to “ACUUGGUUACAGAAGGGCAUUUAUAAUUAUCAUUACUCAUCCUAUGUUUGCAGGAUAUGUUUAACAUGAGGAUCACCCAUGUAC”, the “apparent Kd” value by setting is: under setting [3], 171 nM; under setting [4], 97.6 nM.
As to “GAUUGAAAAGGAUAUACAUGAGGAUCACCCAUGUGCUUCAGCUAGGAGACUAGCAUUGGUAGAAGGUUUUAAUC”, the “apparent Kd” value runs as follows: under setting [1], 22.2 nM; under setting [2], 43.9 nM.
“UUUGAAUUGCAAGGAUAUCUUAUUUAGAUUUUAAGAGAAGGUGCUUUAUAGUUACAUGAGGAUCACCCAUGUAUUUCUUUUUAU”: the “apparent Kd” value under setting [3] was 25.5 nM and the “apparent Kd” value under setting [4] is 17.7 nM.
The matching figures for “GGGUACAUCGGAGGAUAUCAUGUAAAUACAUGAGGAUCACCCAUGUCGAUGGAGACAUCGGAGAUUGAGAAGGCCGAUGUGCCG”: 145 nM and 9.5 nM.
For “GCCAGAGCAGGAUAUUCAAUAAUUCACAUGAGGAUCACCCAUGUCCAGCGAAAGCUGGAAGGAGAAGGGCUCUGGC”, the “apparent Kd” value under setting [1] was found to be 16.3 nM and the “apparent Kd” value under setting [2] was determined as 13.7 nM.
The matching figures for “AGUACCAUGUAGAAGGGAUAUCUGAUUCAGAUAUCAGGAUAUACAUGAGGAUCACCCAUGUAAAUGUACUCCACGAAAGUGGAA”: 22.1 nM and 63.8 nM.
The matching figures for “GGAUAGUGUCGUUAUCCGUAGCGAACAUGAGGAUCACCCAUGUAGGAUAUGUUAUUAAACUAAUAACAGAAGGGCGUUAGUCUC”: 37.1 nM and 42.8 nM.
Turning to “GGGUACAUCGGAGGAUAUCAUGUAGACACAUGAGGAUCACCCAUGUCGAUGGAGACAUCGGAGAUUGAGAAGGCCGAUGUACCG”, the “apparent Kd” value runs as follows: under setting [3], 435 nM; under setting [4], 23.9 nM.
